Assay results published in ChEMBL document CHEMBL1132570, “Synthesis of cytotoxic indenoisoquinoline topoisomerase I poisons” (1999).

Columns and labels:
[1] = molecular target: T1, DNA topoisomerase 1 (Homo sapiens) (UniProt P11387); assay: The activity was examined against DNA topoisomerase I mediated DNA cleavage using 3'-End-labelled 161 BP plasmid DNA; 0 indicates inactive
T1 sequence (whole entry): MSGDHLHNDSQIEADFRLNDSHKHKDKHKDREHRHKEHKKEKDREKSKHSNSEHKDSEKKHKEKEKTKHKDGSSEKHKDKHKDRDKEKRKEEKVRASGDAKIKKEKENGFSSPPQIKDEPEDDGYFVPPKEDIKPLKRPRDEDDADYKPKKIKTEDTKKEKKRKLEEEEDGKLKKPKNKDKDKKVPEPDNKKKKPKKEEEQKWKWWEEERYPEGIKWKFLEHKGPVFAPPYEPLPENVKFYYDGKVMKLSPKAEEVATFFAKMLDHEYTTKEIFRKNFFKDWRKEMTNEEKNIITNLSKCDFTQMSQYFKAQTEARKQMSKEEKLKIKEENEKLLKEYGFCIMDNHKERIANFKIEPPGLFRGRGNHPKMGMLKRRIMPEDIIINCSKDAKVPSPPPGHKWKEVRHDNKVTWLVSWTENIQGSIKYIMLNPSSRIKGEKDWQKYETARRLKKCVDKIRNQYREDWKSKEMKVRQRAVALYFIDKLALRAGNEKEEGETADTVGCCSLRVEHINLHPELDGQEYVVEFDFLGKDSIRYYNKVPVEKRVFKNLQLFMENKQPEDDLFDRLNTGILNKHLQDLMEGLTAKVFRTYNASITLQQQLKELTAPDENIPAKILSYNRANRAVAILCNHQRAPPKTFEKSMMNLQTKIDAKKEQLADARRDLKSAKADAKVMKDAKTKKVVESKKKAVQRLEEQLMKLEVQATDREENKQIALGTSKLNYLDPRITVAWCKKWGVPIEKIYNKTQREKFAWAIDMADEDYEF
How it was run: (§1)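 A 161 bp PvuII–HindIII fragment of pBluescript SK(–) was 3'-end-labeled at the HindIII site with [α-32P]dCTP by Klenow fill-in. About 50 000 dpm per reaction was incubated with top1 and drug (0.1–300 μM) at 30 °C for 30 min, then stopped with 0.5% SDS (final). Products were run on 16% polyacrylamide/7 M urea gels at 51 °C and imaged by phosphorimager.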

SF-539 [2] = assay: Compound was tested for its cytotoxicity against CNS SF-539 Human cancer cell line; format: functional
How it was run: (§2)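 GI50 = concentration giving 50% growth inhibition, from a screen of about 55 human cancer cell lines over a 10^-8 to 10^-4 M test range. Values come from two determinations where a population standard deviation is shown, otherwise from single determinations.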

UACC-62 = assay: In vitro cytotoxicity against UACC-62 (Human melanoma) cell line.; format: functional; how it was run: as §2
DU-145 = assay: Cytotoxicity against prostate DU-145 human cancer cell line.; format: functional; how it was run: as §2
HCT-116 = assay: Cytotoxicity against colon HCT116 human cancer cell line.; format: functional; how it was run: as §2
OVCAR-3 = assay: Cytotoxicity against ovarian OVCAR-3 human cancer cell line.; format: functional; how it was run: as §2
HOP-62 = assay: Cytotoxicity against lung HOP-62 human cancer cell line.; format: functional; how it was run: as §2
MDA-MB-435 [3] = assay: In vitro cytotoxicity against MDA-MB-435 (Human breast cancer) cell line.; format: functional; how it was run: as §2
SN12C = assay: In vitro cytotoxicity against SN12C (Human renal cancer) cell line.; format: functional; how it was run: as §2
[4] = molecular target: T1, DNA topoisomerase 1 (Homo sapiens); assay: The activity was examined against DNA topoisomerase I mediated DNA cleavage using 3'-End-labelled 161 BP plasmid DNA. 0 indicates inactive; how it was run: as §1
MDA-MB-435 [5] = assay: Compound was tested for its cytotoxicity against breast MDA-MB-435 Human cancer cell line; format: functional; how it was run: as §2
SF-539 [6] = assay: Compound was tested for its cytotoxicity against CNS SF-539 cell line; format: functional; settings: Homo sapiens; how it was run: as §2
[7] = molecular target: T1, DNA topoisomerase 1 (Homo sapiens); assay: The activity was examined against DNA topoisomerase I mediated DNA cleavage using 3''-End-labelled 161 BP plasmid DNA; +/- less than 20% of the activity of 1 uM camptothecin; how it was run: as §1
[8] = molecular target: T1, DNA topoisomerase 1 (Homo sapiens); assay: The activity was examined against DNA topoisomerase I mediated DNA cleavage using 3''-End-labelled 161 BP plasmid DNA. + indicates between 20 and 50% of the activity of 1 uM camptothecin; how it was run: as §1
[9] = molecular target: T1, DNA topoisomerase 1 (Homo sapiens); assay: The activity was examined against DNA topoisomerase I mediated DNA cleavage using 3''-End-labelled 161 BP plasmid DNA.+ indicates between 20 and 50% of the activity of 1 uM camptothecin; how it was run: as §1

| Structure (SMILES) | Top1 cleavage activity [1] | GI50 (SF-539 [2]) [µM] | GI50 (UACC-62) [µM] | GI50 (DU-145) [µM] | GI50 (HCT-116) [µM] | GI50 (OVCAR-3) [µM] | GI50 (HOP-62) [µM] | GI50 (MDA-MB-435 [3]) [µM] | GI50 (SN12C) [µM] | Top1 cleavage activity [4] | GI50 (MDA-MB-435 [5]) [µM] | GI50 (SF-539 [6]) [µM] | Top1 cleavage activity [7] | Top1 cleavage activity [8] | Top1 cleavage activity [9] |
| --- | --- | --- | --- | --- | --- | --- | --- | --- | --- | --- | --- | --- | --- | --- | --- |
| COc1ccc(-n2c3c(c4cc(OC)c(OC)cc4c2=O)C(=O)c2cc4c(cc2-3)OCO4)cc1 | 0 | > 100 | > 100 | 76 | > 100 | > 100 | 20 | > 100 | > 100 |  |  |  |  |  |  |
| O=C1c2ccccc2-c2oc(=O)c3ccccc3c21 |  | > 100 | > 100 | > 100 | > 100 | > 100 | > 100 | > 100 | > 100 | 0 |  |  |  |  |  |
| COc1cc2c3c(n(C)c(=O)c2cc1OC)-c1cc(OC)c(OC)c(OC)c1C3=O |  |  | 55 | > 100 | > 100 | > 100 | > 100 |  | > 100 | 0 | > 100 | > 100 |  |  |  |
| CCN1Cc2cc(OC)c(OC)cc2[C@@H]2[C@H]1c1cc3c(cc1[C@@H]2O)OCO3 |  | 50 |  | 41 | 35 | 24 | 30 | 25 | 26 | 0 |  |  |  |  |  |
| COc1cc2c3c(n(Cc4ccccc4)c(=O)c2cc1OC)-c1cc2c(cc1C3=O)OCO2 |  |  | 50 | 4 | > 100 | > 100 | 12 | > 100 |  |  |  |  | +/- |  |  |
| COc1cc2c3c(n(CCCCCO)c(=O)c2cc1OC)-c1cc2c(cc1C3=O)OCO2 |  |  | > 100 | 5.1 | > 100 | > 100 | 8.7 | > 100 |  |  |  |  |  | 20-50% of the activity of 1 uM camptothecin |  |
| CCN1C(=O)c2cc(OC)c(OC)cc2[C@@H]2[C@H]1c1cc3c(cc1[C@@H]2O)OCO3 |  | > 100 |  | > 100 | > 100 | > 100 | > 100 | > 100 | > 100 | 0 |  |  |  |  |  |
| C=CCN1C(=O)c2cc(OC)c(OC)cc2[C@H]2C(=O)c3cc4c(cc3[C@H]21)OCO4 |  |  | 0.38 | 0.77 | 0.34 | 1.78 | 0.36 |  |  | 0 | 1.4 |  |  |  |  |
| CCCCn1c2c(c3cc(OC)c(OC)cc3c1=O)C(=O)c1cc3c(cc1-2)OCO3 |  |  | 21 | 16 | 45 | 78 | 16 | > 100 |  |  |  |  |  |  | 20-50% of the activity of 1 uM camptothecin |
| CCn1c2c(c3ccccc3c1=O)C(=O)c1ccccc1-2 |  |  |  |  |  |  |  |  |  | 0 |  |  |  |  |  |
| O=C1c2ccccc2-c2c1c1ccccc1c(=O)n2CCCCCO |  |  | 14.3 | 3.4 | 3.9 | 93 | 4.4 | 41 |  |  |  |  |  | 20-50% of the activity of 1 uM camptothecin |  |
| COc1cc2c3c(n(CCCCO)c(=O)c2cc1OC)-c1cc2c(cc1C3=O)OCO2 |  |  | 0.99 | 0.36 | 1.4 | 3.7 | 0.7 | 10 |  |  |  |  |  | 20-50% of the activity of 1 uM camptothecin |  |
| CC[n+]1cc2cc(OC)c(OC)cc2c2c1-c1cc3c(cc1C2)OCO3 |  | 56 |  | 58 | 13 | 1.9 | 22 | 14 | 2.7 |  |  |  |  |  |  |
| O=C(O)CCCn1c2c(c3ccccc3c1=O)C(=O)c1ccccc1-2 |  |  | 73 | 48 | 40 | > 100 | 87 | > 100 | 27 |  |  |  |  |  |  |
| Cn1c2c(c3ccccc3c1=O)C(=O)c1cc3c(cc1-2)OCO3 |  |  | > 100 | > 100 | 54 | > 100 | 22 |  | > 100 |  |  |  |  |  | 20-50% of the activity of 1 uM camptothecin |
| O=C1c2ccccc2-c2c1c1ccccc1c(=O)n2C1CC1 |  |  | 84 | > 100 | > 100 | > 100 | 61 |  | > 100 | 0 | > 100 | > 100 |  |  |  |
| CCCn1c2c(c3ccccc3c1=O)C(=O)c1ccccc1-2 |  |  |  |  |  |  |  |  |  | 0 |  |  |  |  |  |
| CCCCn1c2c(c3ccccc3c1=O)C(=O)c1cc3c(cc1-2)OCO3 |  | 9 | 8.2 | 38 | 2.9 | 94 | 17 | > 100 | 37 |  |  |  |  |  | 20-50% of the activity of 1 uM camptothecin |
| COC(=O)Cn1c2c(c3ccccc3c1=O)C(=O)c1ccccc1-2 |  | > 100 | > 100 | > 100 |  | > 100 |  | > 100 | > 100 | 0 |  |  |  |  |  |
| C=CCn1c2c(c3cc(OC)c(OC)cc3c1=O)C(=O)c1cc3c(cc1-2)OCO3 |  | 2.2 |  | 3.2 | 2.3 | 6.6 | 3.4 | 5.2 | 2.6 |  |  |  |  |  | 20-50% of the activity of 1 uM camptothecin |
| COc1cc2c3c(n(C)c(=O)c2cc1OC)-c1cc2c(cc1C3=O)OCO2 |  | 41 | 4.2 | 37 | 35 |  | 1.3 | 96 | 68 |  |  |  |  |  |  |
